Laboratory results reported in PMC2232887 (The Journal of General Physiology, 2000).
Where “and” joins values, the source holds several entries; their conditions need not be identical. Equal values may be shown once. Read-outs that look alike come from different tables or passages of the source. Blank lines part the entries; values can stand above or below the compound they belong to.

Legend:
[1] = tested on: native rod CNG channels; assay: Inside-out patch recording of native rod CNG channels from rod outer segments; format: biochemical, tiger salamanders (Ambystoma tigrinum); settings: for effect on the kinetics, cGMP sensitivity, or maximal current: in the absence of genistein
Method in brief: (§1)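 Dark-adapted (1 h) tiger salamanders were anaesthetised in ice-cold […] (1 g/liter, 20 min). Retinas were triturated under dim red light, and inside-out patches were excised from rod or cone outer segments. Pipettes were 3–5 MΩ (115 mM NaCl, 5 EGTA, 1 EDTA, 5 HEPES, pH 7.5). Held at −75 mV; currents normalised to 2 mM cGMP Imax. Closed channels were pre-exposed 1 min to test compound, then given 2 mM cGMP. Ki from modified Hill fit.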

[2] = tested on: native cone CNG channels; assay: Inside-out patch recording of native cone CNG channels from cone outer segments; format: biochemical, tiger salamanders (Ambystoma tigrinum)
Method in brief: as §1

[3] = tested on: native olfactory CNG channels; format: biochemical, tiger salamanders
Method in brief: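 Olfactory epithelium from land-phase tiger salamanders was digested with papain for 18–22 min at 21°C, washed 10 min in ice-cold solution and triturated to single neurons. Excised patches used 10–20 MΩ pipettes. Held at −75 mV; currents normalised to 2 mM cGMP Imax; mean ± SEM.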

[4] = molecular target: T1, homomeric RETα channels (α subunits of the bovine rod photoreceptor CNG channel) (Bos taurus, UniProt Q00194); format: biochemical
T1 sequence (Q00194 1-690): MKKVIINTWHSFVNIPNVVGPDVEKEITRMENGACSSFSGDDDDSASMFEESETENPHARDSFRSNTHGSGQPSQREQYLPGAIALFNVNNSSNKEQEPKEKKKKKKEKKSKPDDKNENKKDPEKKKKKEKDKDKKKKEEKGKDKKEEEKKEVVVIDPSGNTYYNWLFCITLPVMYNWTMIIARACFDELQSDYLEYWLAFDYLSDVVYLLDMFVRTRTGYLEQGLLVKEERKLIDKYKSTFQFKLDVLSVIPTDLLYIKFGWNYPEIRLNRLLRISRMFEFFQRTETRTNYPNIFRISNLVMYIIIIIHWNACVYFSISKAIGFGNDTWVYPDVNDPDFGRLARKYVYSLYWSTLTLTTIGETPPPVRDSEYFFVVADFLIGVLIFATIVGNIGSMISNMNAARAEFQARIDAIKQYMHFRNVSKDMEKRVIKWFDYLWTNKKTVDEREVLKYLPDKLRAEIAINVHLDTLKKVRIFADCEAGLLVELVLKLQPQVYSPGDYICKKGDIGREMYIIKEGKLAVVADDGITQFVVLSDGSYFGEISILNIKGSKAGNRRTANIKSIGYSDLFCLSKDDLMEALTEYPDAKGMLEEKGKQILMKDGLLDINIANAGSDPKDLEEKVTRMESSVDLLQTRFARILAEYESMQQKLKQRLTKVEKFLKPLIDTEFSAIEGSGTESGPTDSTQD
Method in brief: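 Bovine rod CNG α-subunit cRNA was injected into Xenopus oocytes (50 nl at 1 ng/nl). After 2–7 d, vitelline membrane was removed. Inside-out patches were recorded at 21–24°C with 2–3 MΩ pipettes in standard patch solution (115 mM NaCl, 5 EGTA, 1 EDTA, 5 HEPES, pH 7.5), held at −75 mV. Perfusion switched in 50 ms. Test compound (DMSO stock) was applied before or after 2 mM cGMP. Ki and Hill coefficient from modified Hill fit.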

[5] = molecular target: heteromeric RETα+β channels (Bos taurus, UniProt Q00194); format: biochemical, bovine
[6] = molecular target: T2, homomeric OLFα channels (rat olfactory CNG channels) (Rattus norvegicus, UniProt Q00195); format: biochemical; settings: concentrations up to 500 μM
T2 sequence (Q00195 1-664): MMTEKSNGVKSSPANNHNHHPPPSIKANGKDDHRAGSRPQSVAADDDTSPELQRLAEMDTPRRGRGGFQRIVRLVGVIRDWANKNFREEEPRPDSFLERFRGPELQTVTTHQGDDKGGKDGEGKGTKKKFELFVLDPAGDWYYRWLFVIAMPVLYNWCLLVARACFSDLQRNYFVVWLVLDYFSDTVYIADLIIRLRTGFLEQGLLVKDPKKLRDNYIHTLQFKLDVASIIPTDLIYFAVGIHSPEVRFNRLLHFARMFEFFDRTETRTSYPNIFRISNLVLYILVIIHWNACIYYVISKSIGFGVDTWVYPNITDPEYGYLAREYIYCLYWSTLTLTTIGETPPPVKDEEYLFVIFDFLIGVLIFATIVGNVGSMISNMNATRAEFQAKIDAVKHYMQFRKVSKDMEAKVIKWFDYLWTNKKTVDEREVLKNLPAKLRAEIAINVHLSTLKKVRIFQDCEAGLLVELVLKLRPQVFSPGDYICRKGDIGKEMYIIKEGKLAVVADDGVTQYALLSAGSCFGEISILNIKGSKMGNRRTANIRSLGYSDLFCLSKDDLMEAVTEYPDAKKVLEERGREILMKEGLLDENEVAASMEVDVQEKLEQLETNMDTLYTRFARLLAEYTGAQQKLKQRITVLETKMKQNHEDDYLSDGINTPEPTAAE

[7] = molecular target: T3, heteromeric OLFα+β channels (Rattus norvegicus, UniProt Q00195+Q64359); format: biochemical; settings: closed and fully activated channels
T3 sequence (Q00195 1-664): T2 sequence (Q00195 1-664)
T3 sequence (Q64359 1-575): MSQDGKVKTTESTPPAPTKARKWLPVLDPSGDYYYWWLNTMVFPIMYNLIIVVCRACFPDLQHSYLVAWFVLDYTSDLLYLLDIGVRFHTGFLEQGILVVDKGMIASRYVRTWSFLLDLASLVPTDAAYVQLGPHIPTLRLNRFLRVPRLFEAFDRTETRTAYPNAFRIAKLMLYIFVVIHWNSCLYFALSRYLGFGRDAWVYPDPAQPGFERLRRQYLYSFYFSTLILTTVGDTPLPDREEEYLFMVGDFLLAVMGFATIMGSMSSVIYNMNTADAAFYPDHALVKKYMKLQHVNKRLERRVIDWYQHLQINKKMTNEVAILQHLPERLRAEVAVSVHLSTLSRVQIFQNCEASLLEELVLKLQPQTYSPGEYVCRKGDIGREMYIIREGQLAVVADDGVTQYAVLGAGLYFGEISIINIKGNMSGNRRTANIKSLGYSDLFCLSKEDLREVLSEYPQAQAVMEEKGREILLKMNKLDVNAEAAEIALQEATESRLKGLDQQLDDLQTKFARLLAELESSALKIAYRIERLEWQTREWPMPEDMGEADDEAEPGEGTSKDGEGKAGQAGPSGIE

[8] = molecular target: hybrid OLFα+RETβ channels (UniProt Q00195+Q28181); format: biochemical; settings: for block of channels by L-cis diltiazem: 10 μM L-cis diltiazem
Method in brief: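 Xenopus oocytes were co-injected with olfactory α and rod β subunit mRNAs. Inside-out patches were recorded at 21–24°C in standard patch solution (115 mM NaCl, 5 EGTA, 1 EDTA, 5 HEPES, pH 7.5), held at −75 mV. Rod β incorporation was checked by applying 10 μM l-cis diltiazem. Currents were normalised to Imax at 2 mM cGMP.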

[9] = tested on: heteromeric RETα+β channels; format: biochemical, bovine; settings: 10 μM L-cis diltiazem, saturating (2 mM) cGMP
[10] = closed channels, saturating genistein (500 μM)
[11] = fully activated, saturating cGMP (2 mM)

Chain of hybrid OLFα+RETβ channels (Q28181 whole entry, one chain of several): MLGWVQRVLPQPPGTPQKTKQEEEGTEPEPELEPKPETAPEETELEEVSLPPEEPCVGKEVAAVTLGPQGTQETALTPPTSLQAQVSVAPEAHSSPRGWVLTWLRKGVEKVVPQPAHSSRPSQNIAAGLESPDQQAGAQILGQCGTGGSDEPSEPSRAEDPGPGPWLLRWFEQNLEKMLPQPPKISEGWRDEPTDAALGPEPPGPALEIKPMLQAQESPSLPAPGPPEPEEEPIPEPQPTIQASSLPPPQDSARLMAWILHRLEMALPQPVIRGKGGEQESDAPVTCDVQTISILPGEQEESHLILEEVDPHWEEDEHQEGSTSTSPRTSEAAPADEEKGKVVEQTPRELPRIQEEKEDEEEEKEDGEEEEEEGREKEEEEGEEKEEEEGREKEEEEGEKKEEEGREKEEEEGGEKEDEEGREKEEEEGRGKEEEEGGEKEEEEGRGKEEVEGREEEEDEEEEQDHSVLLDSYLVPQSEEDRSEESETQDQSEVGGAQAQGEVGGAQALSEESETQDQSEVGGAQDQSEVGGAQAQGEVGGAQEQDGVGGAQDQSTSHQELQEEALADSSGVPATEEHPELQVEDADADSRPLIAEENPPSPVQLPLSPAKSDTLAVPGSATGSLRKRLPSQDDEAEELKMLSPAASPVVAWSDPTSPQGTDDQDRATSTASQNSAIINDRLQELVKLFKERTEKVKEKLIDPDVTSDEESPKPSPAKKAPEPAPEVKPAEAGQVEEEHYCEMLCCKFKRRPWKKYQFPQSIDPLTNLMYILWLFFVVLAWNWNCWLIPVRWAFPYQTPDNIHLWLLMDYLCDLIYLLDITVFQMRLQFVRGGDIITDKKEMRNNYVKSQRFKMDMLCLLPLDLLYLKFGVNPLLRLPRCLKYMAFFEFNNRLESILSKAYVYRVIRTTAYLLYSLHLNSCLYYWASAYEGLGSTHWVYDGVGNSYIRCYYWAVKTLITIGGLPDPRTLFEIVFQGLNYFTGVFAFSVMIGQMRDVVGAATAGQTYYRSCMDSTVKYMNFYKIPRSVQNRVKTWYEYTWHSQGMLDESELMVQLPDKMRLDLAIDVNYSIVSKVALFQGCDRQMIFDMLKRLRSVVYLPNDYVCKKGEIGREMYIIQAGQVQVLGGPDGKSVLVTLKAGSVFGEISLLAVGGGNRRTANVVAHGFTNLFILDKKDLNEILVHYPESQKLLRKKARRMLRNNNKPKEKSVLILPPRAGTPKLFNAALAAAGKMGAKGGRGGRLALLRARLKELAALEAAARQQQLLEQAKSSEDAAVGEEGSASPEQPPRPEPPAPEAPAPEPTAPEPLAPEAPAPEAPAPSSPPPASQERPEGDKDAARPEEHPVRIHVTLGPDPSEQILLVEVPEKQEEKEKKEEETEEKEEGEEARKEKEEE
Chain of heteromeric RETα+β channels (Bos taurus, UniProt Q00194) (Q28181 whole entry partner, one chain of several): as the sequence (Q28181 whole entry, one chain of several) above

Compound: O=CN/C=C/c1cc(O)ccc1O [erbstatin]
- effect on the kinetics, cGMP sensitivity, or maximal current [1]: no effect

- maximal inhibition of closed channels by saturating genistein [3, 10]: 28 ± 4%
- inhibition of fully activated channels by genistein [3, 11]: 11 ± 4%
- Hill coefficient of genistein inhibition ([4]; closed channels): ~2
- inhibition of fully activated channels by genistein [4, 11]: 67 ± 4%
- Hill coefficient of genistein inhibition ([4]; open, fully activated channels): ~1
- time constant of genistein inhibition ([4]; open, fully activated channels): 9 s
- Ki ([4]; read-out: apparent K i for genistein, closed channels): 4 µM
- Hill coefficient of genistein inhibition ([5]; closed channels): ~2 and ~1
- Hill coefficient of genistein inhibition ([5]; open, fully activated channels): ~1
- time constant of genistein inhibition ([5]; open, fully activated channels): ~1 s
- genistein inhibition of closed channels ([6]; closed channels): fails to inhibit
- genistein inhibition of fully activated channels ([6]; fully activated channels): fails to inhibit
- effect of genistein on hybrid channels ([8]; closed and fully activated states): no effect
Compound: O=c1c(-c2ccc(O)cc2)coc2cc(O)cc(O)c12 [genistein]
- τ of slowly activating CNG current component after genistein pretreatment ([1]; closed channels pre-exposed to 100 μM genistein for 1 min, then 2 mM cGMP): 8.5 s
- maximal inhibition of closed channels by saturating genistein [1, 10]: 61 ± 8%
- inhibition of fully activated channels by genistein [1, 11]: 31 ± 4%
- time constant of genistein inhibition ([1]; open, fully activated channels): 1.2 s
- maximal inhibition of closed channels by saturating genistein [2, 10]: 50 ± 3%
- inhibition of fully activated channels by genistein [2, 11]: 37 ± 3%
- genistein inhibition compared with native olfactory channels [7]: inhibited to an even greater extent than were native olfactory channels

Compound: Nc1ncnc2c1ncn2[C@@H]1O[C@H](COP(=O)(O)OP(=O)(O)NP(=O)(O)O)[C@@H](O)[C@H]1O [AMP-PNP, adenylylimidodiphosphate]
- effect on the kinetics, cGMP sensitivity, or maximal current [1]: no effect

- block of channels by L-cis diltiazem ([8]; OLFα to RETβ mRNA ratio 1:1.5): 36.8 ± 2.9%
- block of channels by L-cis diltiazem ([8]; OLFα to RETβ mRNA ratio 1:3): 32.8 ± 1.4%
Compound: COc1ccc([C@H]2Sc3ccccc3N(CCN(C)C)C(=O)[C@H]2OC(C)=O)cc1 (relative stereo) [L-cis diltiazem]
- inhibition of channels by L-cis diltiazem ([9]; RETα to RETβ mRNA ratio 1:5): 50%
- inhibition of channels by L-cis diltiazem ([9]; RETα to RETβ mRNA ratio 1:8): 78%
- inhibition of channels by L-cis diltiazem ([9]; RETα to RETβ mRNA ratio 1:10): 80%
